One block for each compound: values may come before it. Activity calls are given as the source filed them. The rule behind the calls is not given here.
Assays:
[1] = Cellular uptake in mitochondria of human PC3 cells at 1 uM after 10 to 40 mins by fluorescence microscopy; assay type: ADME; conditions: pc-3, 1 µM
Outline: (§1)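 Live cells were treated with 1 μM Bodipy conjugates for at least 40 min and then co-stained with MitoTracker Red FM (100 nM, 10 min). Imaging by fluorescence microscopy assessed colocalisation with the green signal and the state of the mitochondrial network.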

PC-3 [2] = assay: Induction of mitochondria fragmentation in human PC3 cells at 1 uM after 10 to 40 mins by fluorescence microscopy; assay type: functional, cell-based; outline: as §1
LNCaP [3] = assay: Cytotoxicity against human LNCAP cells after 48 hrs by WST-1 assay; assay type: functional, cell-based
Outline: (§2)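 Dark cytotoxicity (no light exposure) by WST-1 tetrazolium-to-formazan conversion reflecting metabolic activity; compounds tested at concentrations up to 50 μM for 24, 48 or 72 h; IC50 taken as concentration giving 50% inhibition of cell viability.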

[4] = Cytotoxicity against human PC3 cells after 24 hrs by WST-1 assay; assay type: functional, cell-based; conditions: PC-3, 24 h; outline: as §2
[5] = Cytotoxicity against human PC3 cells after 48 hrs by WST-1 assay; assay type: functional, cell-based; conditions: PC-3, 48 h; outline: as §2
[6] = Cytotoxicity against human PC3 cells after 72 hrs by WST-1 assay; assay type: functional, cell-based; conditions: PC-3, 72 h; outline: as §2
C2C12 [7] = assay: Cytotoxicity against mouse C2C12 cells after 24 hrs by WST-1 assay; assay type: functional, cell-based; conditions: C2C12, 24 h; outline: as §2
C2C12 [8] = assay: Cytotoxicity against mouse C2C12 cells after 48 hrs by WST-1 assay; assay type: functional, cell-based; conditions: C2C12, 48 h; outline: as §2
C2C12 [9] = assay: Cytotoxicity against mouse C2C12 cells after 72 hrs by WST-1 assay; assay type: functional, cell-based; conditions: C2C12, 72 h; outline: as §2
U2OS [10] = assay: Cytotoxicity against human U2OS cells after 24 hrs by WST-1 assay; assay type: functional, cell-based; outline: as §2
U2OS [11] = assay: Cytotoxicity against human U2OS cells after 48 hrs by WST-1 assay; assay type: functional, cell-based; outline: as §2
U2OS [12] = assay: Cytotoxicity against human U2OS cells after 72 hrs by WST-1 assay; assay type: functional, cell-based; outline: as §2
MCF7 [13] = assay: Cytotoxicity against human MCF7 cells after 72 hrs by WST-1 assay; assay type: functional, cell-based; conditions: MCF7, 72 h; outline: as §2
[14] = Cytotoxicity against human MIAPaCa2 cells after 24 hrs by WST-1 assay; assay type: functional, cell-based; conditions: MIA PaCa-2, 24 h; outline: as §2
[15] = Cytotoxicity against human MIAPaCa2 cells after 48 hrs by WST-1 assay; assay type: functional, cell-based; conditions: MIA PaCa-2, 48 h; outline: as §2
[16] = Cytotoxicity against human MIAPaCa2 cells after 72 hrs by WST-1 assay; assay type: functional, cell-based; conditions: MIA PaCa-2, 72 h; outline: as §2
HT-29 [17] = assay: Cytotoxicity against human HT-29 cells after 48 hrs by WST-1 assay; assay type: functional, cell-based; conditions: HT-29, 48 h; outline: as §2
HT-29 [18] = assay: Cytotoxicity against human HT-29 cells after 72 hrs by WST-1 assay; assay type: functional, cell-based; conditions: HT-29, 72 h; outline: as §2
[19] = Cytotoxicity against rat peritoneal cells assessed as reduction in cell viability at 40 uM after 24 hrs by WST-1 assay; assay type: cell-based
Rattus norvegicus [20] = organism: Rattus norvegicus; assay: Induction of LPS-induced NO production in rat peritoneal cells at 40 uM after 24 hrs using DAR-2 probe by fluorescence assay; assay type: functional, cell-based
Outline: (§3)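 Rat peritoneal cells were treated with conjugates at 0.01–100.0 μM for 24 h. NO production was compared with untreated cells. LPS (100 pg·mL−1) and trilobolide (0.1 μM) were included as references. Data are mean ± SEM of three independent experiments, n = 6.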

PC-3 [21] = assay: Induction of LPS-induced NO production in human PC3 cells at 40 uM after 24 hrs using DAR-2 probe by fluorescence assay; assay type: functional, cell-based
Outline: (§4)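 NO in living cells (PC-3, LNCaP, MCF-7, U-2 OS) was imaged by fluorescence microscopy with the NO-specific red-emitting probe DAR-2 after compound stimulation.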

LNCaP [22] = assay: Induction of LPS-induced NO production in human LNCAP cells at 40 uM after 24 hrs using DAR-2 probe by fluorescence assay; assay type: functional, cell-based; outline: as §4
MCF7 [23] = assay: Induction of LPS-induced NO production in human MCF7 cells at 40 uM after 24 hrs using DAR-2 probe by fluorescence assay; assay type: functional, cell-based; outline: as §4
U2OS [24] = assay: Induction of LPS-induced NO production in human U2OS cells at 40 uM after 24 hrs using DAR-2 probe by fluorescence assay; assay type: functional, cell-based; outline: as §4
Rattus norvegicus [25] = organism: Rattus norvegicus; assay: Induction of LPS-induced NO production in rat peritoneal cells after 24 hrs using DAR-2 probe by fluorescence assay; assay type: functional, cell-based
Rattus norvegicus [26] = organism: Rattus norvegicus; assay: Induction of LPS-induced NO production in rat peritoneal cells at 1 to 10 uM after 24 hrs using DAR-2 probe by fluorescence assay; assay type: functional, cell-based; outline: as §3
[27] = Cellular uptake in human PC3 cells at 1 uM after 20 mins by fluorescence microscopy; assay type: ADME, cell-based; conditions: pc-3, 20 min
Outline: (§5)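 Uptake into living cells was followed by fluorescence microscopy at 10, 20 and 40 min and at 1, 3, 5 and 24 h. Green-emitting Bodipy conjugates were given at 1 μM. A Bodipy dye-only stain served as control for dye-driven localisation.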

U2OS [28] = assay: Cellular uptake in human U2OS cells at 1 uM after 20 mins by fluorescence microscopy; assay type: ADME, cell-based; outline: as §5
LNCaP [29] = assay: Cellular uptake in human LNCAP cells at 1 uM after 20 mins by fluorescence microscopy; assay type: ADME, cell-based; outline: as §5
MCF7 [30] = assay: Cellular uptake in human MCF7 cells at 1 uM after 20 mins by fluorescence microscopy; assay type: ADME, cell-based; conditions: mcf7, 20 min; outline: as §5
[31] = Cellular uptake in human MIAPaCa2 cells at 1 uM after 20 mins by fluorescence microscopy; assay type: ADME, cell-based; conditions: mia paca-2, 20 min; outline: as §5
A549 = assay: Cellular uptake in human A549 cells at 1 uM after 20 mins by fluorescence microscopy; assay type: ADME, cell-based; conditions: a549, 20 min; outline: as §5
[32] = Cellular uptake in HEK293T cells at 1 uM after 20 mins by fluorescence microscopy; assay type: ADME, cell-based; conditions: human, hek-293t; outline: as §5
[33] = Cellular uptake in human PC3 cells at 1 uM after 40 mins to 24 hrs by fluorescence microscopy; assay type: ADME, cell-based; conditions: pc-3, 1 µM; outline: as §5
[34] = Cellular uptake in human MIAPaCa2 cells at 1 uM after 40 mins to 24 hrs by fluorescence microscopy; assay type: ADME, cell-based; conditions: mia paca-2, 1 µM; outline: as §5
U2OS [35] = assay: Cellular uptake in human U2OS cells at 1 uM after 10 to 20 mins by fluorescence microscopy; assay type: ADME, cell-based; outline: as §5
U2OS [36] = assay: Cellular uptake in human U2OS cells at 1 uM after 45 to 60 mins by fluorescence microscopy; assay type: ADME, cell-based; outline: as §5
[37] = Cellular uptake in Endoplasmic reticulum of human U2OS cells at 1 uM after 1 hr by fluorescence microscopy; assay type: ADME, cell-based
Outline: (§6)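 Live-cell fluorescence microscopy of cells exposed to Bodipy-labelled conjugates at 1 μM for 1 h. ER was co-stained with ER-Tracker Blue-White DPX (100 nM, 20 min) to check colocalisation. A Bodipy dye-only stain served as control.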

[38] = Cellular uptake in Endoplasmic reticulum of human HeLa cells at 1 uM after 1 hr by fluorescence microscopy; assay type: ADME, cell-based; outline: as §6
U2OS [39] = assay: Induction of ER stress in Endoplasmic reticulum of human U2OS cells assessed as small vesicle formation from ER network at 1 uM after 3 to 5 hrs by fluorescence microscopy; assay type: functional, cell-based
Outline: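 U-2 OS live cells were incubated with conjugates at 1 μM for 1, 3 and 5 h. Fluorescence microscopy was used to score small vesicles or pouches budding from the ER network.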

U2OS [40] = assay: Induction of mitochondria fragmentation in human U2OS cells at 1 uM after 10 to 40 mins by fluorescence microscopy; assay type: functional, cell-based; outline: as §1

Drug uptake [1]: Not Active | Drug uptake [27]: Active | Drug uptake (U2OS [28]): Active | Drug uptake (LNCaP [29]): Active | Drug uptake (MCF7 [30]): Active | Drug uptake [31]: Active | Drug uptake (A549): Active | Drug uptake [32]: Active | Drug uptake [33]: Active | Drug uptake [34]: Active | Drug uptake (U2OS [35]): Active | Drug uptake (U2OS [36]): Not Active | Drug uptake [37]: Active | Drug uptake [38]: Active
SMILES: C/C=C(/C)C(=O)O[C@@H]1C[C@H]2C(=C1C)[C@@H]1OC(=O)[C@@](C)(O)[C@@]1(O)[C@@H](OC(=O)CCOCCOCCOCCOCCn1cc(COc3ccc(C4=C5C=CC=[N+]5[B-](F)(F)n5cccc54)cc3)nn1)C[C@]2(C)OC(C)=O
Activity (PC-3 [2]): Active | IC50 (LNCaP [3]): 0.4 µM | IC50 [4]: 2.5 µM | IC50 [5]: 3.1 µM | IC50 [6]: 4.1 µM | IC50 (C2C12 [7]): 8 µM | IC50 (C2C12 [8]): 6.5 µM | IC50 (C2C12 [9]): 14.3 µM | IC50 (U2OS [10]): > 50 µM | IC50 (U2OS [11]): 5.4 µM | IC50 (U2OS [12]): 9.1 µM | IC50 (MCF7 [13]): 6 µM | IC50 [14]: > 50 µM | IC50 [15]: 9.9 µM | IC50 [16]: 6.5 µM | IC50 (HT-29 [17]): 14.2 µM | IC50 (HT-29 [18]): > 50 µM | Activity [19]: Non-toxic | Activity (Rattus norvegicus [20]): Active | Activity (PC-3 [21]): Active | Activity (LNCaP [22]): Active | Activity (MCF7 [23]): Active | Activity (U2OS [24]): Active | Activity (Rattus norvegicus [25]): Dose-dependent effect | Activity (Rattus norvegicus [26]): Active | Activity (U2OS [39]): Active | Activity (U2OS [40]): Active

SMILES: C/C=C(/C)C(=O)O[C@@H]1C[C@H]2C(=C1C)[C@@H]1OC(=O)[C@@](C)(O)[C@@]1(O)[C@@H](OC(=O)CCCCn1cc(COc3ccc(C4=C5C=CC=[N+]5[B-](F)(F)n5cccc54)cc3)nn1)C[C@]2(C)OC(C)=O
Drug uptake [1]: Not Active | Activity (PC-3 [2]): Active | IC50 (LNCaP [3]): 9.7 µM | IC50 [4]: 4.2 µM | IC50 [5]: 4.6 µM | IC50 [6]: 3.8 µM | IC50 (C2C12 [7]): > 50 µM | IC50 (C2C12 [8]): 7.5 µM | IC50 (C2C12 [9]): 15.1 µM | IC50 (U2OS [10]): 25.6 µM | IC50 (U2OS [11]): 13.2 µM | IC50 (U2OS [12]): 9.1 µM | IC50 (MCF7 [13]): 10.8 µM | IC50 [14]: > 50 µM | IC50 [15]: 43.5 µM | IC50 [16]: 38.3 µM | IC50 (HT-29 [17]): > 50 µM | IC50 (HT-29 [18]): > 50 µM | Activity [19]: 20% | Activity (Rattus norvegicus [20]): Active | Activity (PC-3 [21]): Active | Activity (LNCaP [22]): Active | Activity (MCF7 [23]): Active | Activity (U2OS [24]): Active | Activity (Rattus norvegicus [25]): Dose-dependent effect | Activity (Rattus norvegicus [26]): Active | Drug uptake [27]: Active | Drug uptake (U2OS [28]): Active | Drug uptake (LNCaP [29]): Active | Drug uptake (MCF7 [30]): Active | Drug uptake [31]: Active | Drug uptake (A549): Active | Drug uptake [32]: Active | Drug uptake [33]: Active | Drug uptake [34]: Active | Drug uptake (U2OS [35]): Active | Drug uptake (U2OS [36]): Not Active | Drug uptake [37]: Active | Drug uptake [38]: Active | Activity (U2OS [39]): Active | Activity (U2OS [40]): Active
